# Laboratory results: ChEMBL document CHEMBL3272340, “P-Aminobenzoic acid derivatives as inhibitors of the cell-free H2-pteroate synthesizing system of Escherichia coli” (J Med Chem, 1977)
# Active and inactive are the calls of the source. No cut-off for these calls is given here.
# Assays:
# [1] = tested on: Escherichia coli B; test: Competitive inhibition of Escherichia coli B H2-pteroate synthetase assessed as decrease in H2-pteroate formation using [7-14C]-PABA as substrate treated with enzyme for 10 mins prior to substrate challenge for 40 mins by radioassay method
# Summary of the method: (§1)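 Cell-free extract of E. coli B (400-600 ug protein) was preincubated 10 min at 37 °C with 0.5 umol ATP, 2 umol MgCl2, 0.5 mg ascorbate, 0.1 mmol Tris-HCl pH 8.0 and 20 nmol 2-amino-4-hydroxy-6-hydroxymethyl-7,8-dihydropteridine in 0.45 ml. [7-14C]-PABA was then added and incubation ran 40 min. The reaction was stopped with citric acid phosphate buffer pH 3.8, free PABA was ether-extracted, and aqueous radioactivity was counted.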
# [2] = Competitive inhibition of Escherichia coli B H2-pteroate synthetase assessed as decrease in H2-pteroate formation using [7-14C]-PABA as substrate treated with enzyme for 10 mins prior to substrate challenge for 40 mins by Dixon plot analysis; summary of the method: as §1
# [3] = Dissociation constant, pKa of the compound; type: physicochemical
# [4] = tested on: Escherichia coli; test: Antibacterial activity against Escherichia coli 273 assessed as growth inhibition at 1 mM after 22 hrs; type: functional, organism-based
# Summary of the method: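 PABA-requiring E. coli 273 was grown across a range of PABA concentrations with compound at 1 mM, and growth was read after 22 h of incubation.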
SMILES,Inhibition index [1],other results
Nc1ccc(C(=O)N[C@@H](CCC(=O)O)C(=O)O)cc1,76,Ki [2]: 170 µM
Nc1ccc(C(=O)N[C@H](CCC(=O)O)C(=O)O)cc1,250,–
CC(=O)c1ccc(N)cc1,210,pKa [3]: 2.5
Nc1ccc(C(=O)CC(C(=O)O)c2ccccc2)cc1 (racemic) [listing 1 of 2 here],74,growth inhibition (GI) [4]: inactive
CN(C)C(=O)c1ccc(N)cc1,400,–
Nc1ccc(CC(=O)O)cc1,–,pKa [3]: 3.6
CNC(=O)c1ccc(N)cc1,120,–
Cc1ccc(N)cc1,–,pKa [3]: 5.1
NC(=O)c1ccc(N)cc1,53,–
CCC(=O)c1ccc(N)cc1,180,–
Nc1ccc(C(=O)CC(C(=O)O)c2ccccc2)cc1 (racemic) [listing 2 of 2 here],–,Ki [2]: 150 µM

# Further lines, with some results ahead:
Inhibition index [1],SMILES,other results
105,CCOC(=O)CC(=O)c1ccc(N)cc1,–
600,Nc1ccc(C(=O)Nc2ccccc2)cc1,–
40,Nc1ccc(C(=O)CC(C(=O)O)c2ccccc2)cc1 (stereo in doubt; 26),–
550,COC(=O)CNC(=O)c1ccc(N)cc1,–
450,COC(=O)c1ccc(N)cc1,pKa [3]: 2.46
800,Nc1ccc(C(=O)c2ccccc2)cc1,pKa [3]: 2.24
800,Nc1ccc(C(=O)NCCc2ccccc2)cc1,–
480,Nc1ccc(C(=O)CC(C(=O)O)c2ccccc2)cc1 (stereo in doubt; 25),–
600,CCOC(=O)c1ccc(N)cc1 [BENZOCAINE],pKa [3]: 2.5
460,CCOC(=O)CCC(=O)c1ccc(N)cc1,–
600,CCOC(=O)CC[C@H](NC(=O)c1ccc(N)cc1)C(=O)OCC,–
55,Nc1ccc(C(=O)CCC(=O)O)cc1,Ki [2]: 130 µM; growth inhibition (GI) [4]: inactive
700,Nc1ccc(C(=O)NCCCC(=O)O)cc1,–
260,Nc1ccc(C(=O)NCC(=O)O)cc1,–
